{"data": "Results of several laboratories", "read-out": "enzyme activity", "action": "inhibitor", "CDK5 with p25": "Cyclin-dependent kinase 5, with p25 (CDK5, Homo sapiens, UniProt Q00535)", "note": "Lines come from different studies, so protocols differ."}
{"SMILES": "CCCOc1ccc(OC)c(F)c1C(=O)c1ccc(C(=O)N[C@@H]2CNC[C@H]2NC(=O)c2ccc3[nH]ncc3c2)cc1", "target": "CDK5 with p25", "concentration": "0.1 µM", "remaining activity [%]": 112}
{"SMILES": "COc1cc(Cl)c(C(=O)N[C@@H](CN[C@H]2CC[C@@H](N)CC2)Cc2ccc(C#N)cc2)cc1-c1ccc(CN[C@H](C)c2ccc(C)cc2)o1", "target": "CDK5 with p25", "concentration": "1 µM", "remaining activity [%]": 102}
{"SMILES": "Cc1cnc(NC2CCOCC2)nc1-n1cnc(C(=O)NC(CN)c2cc(F)cc(Cl)c2)c1 (centres unmarked)", "target": "CDK5 with p25", "technique": "radiometric", "concentration": "1 µM", "remaining activity [%]": 2}
{"SMILES": "CC(C)(C)c1nc(-c2cccc(NS(=O)(=O)c3c(F)cccc3F)c2F)c(-c2ccnc(N)n2)s1", "target": "Cyclin-dependent kinase 5, with p35 (CDK5, Homo sapiens, UniProt Q00535)", "technique": "radiometric", "concentration": "1 µM", "remaining activity [%]": 82}
{"SMILES": "CC(C)(O)[C@H]1CC[C@H](Nc2ccc3ncc(-c4cccc(C(F)(F)F)c4)n3n2)CC1", "target": "CDK5 with p25", "concentration": "1 µM", "remaining activity [%]": 92.2}
{"SMILES": "Cc1sc(C(=O)NC2COC2)cc1-n1cc(NC(=O)Nc2c(F)cccc2Cl)cn1", "target": "CDK5 with p25", "concentration": "10 µM", "remaining activity [%]": 97.6}
{"SMILES": "CC[C@H](C)[C@H](NC(=O)[C@H](CCC(N)=O)NC(=O)[C@H](CC(C)C)NC(=O)[C@H](CCSC)NC(=O)[C@H](CCCCN)NC(=O)[C@H](CO)NC(=O)[C@H](CO)NC(=O)[C@H](CCSC)NC(=O)[C@H](CC(C)C)NC(=O)[C@H](CC(N)=O)NC(=O)[C@@H](NC(=O)[C@@H](NC(=O)[C@H](CO)NC(=O)[C@H](CC(C)C)NC(=O)[C@H](CS)NC(=O)[C@H](CCCNC(=N)N)NC(=O)[C@H](CC(=O)O)NC(=O)[C@H](Cc1c[nH]c2ccccc12)NC(=O)[C@H](Cc1ccccc1)NC(=O)[C@H](C)NC(=O)[C@H](CCC(=O)O)NC(=O)[C@@H](N)CCCCN)C(C)C)[C@@H](C)CC)C(=O)N[C@@H](CC(N)=O)C(=O)N[C@@H](C)C(=O)O", "target": "CDK5 with p25", "technique": "radiometric", "concentration": "250 µM", "time": "20 min", "remaining activity [%]": 41}
{"SMILES": "O=C(Nc1cnn(-c2csc(C(=O)NC3COC3)c2)c1)Nc1ccccc1Cl", "target": "CDK5 with p25", "concentration": "5 µM", "remaining activity [%]": 101}
{"SMILES": "Cc1ccc(C(=O)Nc2ccc(CN3CCN(C)CC3)c(C(F)(F)F)c2)cc1C#Cc1cnc2cccnn12", "target": "Cyclin-dependent kinase 5 (CDK5, Homo sapiens, UniProt Q00535)", "concentration": "23.5 nM", "remaining activity [%]": 98}
{"SMILES": "O=C(Nc1cnn(-c2csc(C(=O)NC3COC3)c2)c1)Nc1c(F)cccc1Cl", "target": "CDK5 with p25", "concentration": "5 µM", "remaining activity [%]": 88.2}
{"SMILES": "CCN(CC)c1ccc(C2=NNC(=O)CC2C)cc1[N+](=O)[O-] (centres unmarked)", "target": "CDK5 with p25", "concentration": "10 µM", "remaining activity [%]": 113}
